Laboratory results reported in ChEMBL document CHEMBL1129492, “Structure-activity relationships among 2-substituted 5,6-dichloro-, 4,6-dichloro-, and 4,5-dichloro-1-[(2-hydroxyethoxy) methyl]- and -1-[(1,3-dihydroxy-2-propoxy) methyl]benzimidazoles” (J Med Chem, 1996).

How the values were obtained:
[1] = test system: KB; assay: Inhibitory activity of compound against KB cell growth [>-indicates IC50/IC90 was not reached at the noted (highest) concentration tested]; type: functional, cell-based; conditions: Homo sapiens
Summary of the method: (§1)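 KB cells plated at 3000-5000 cells/well and held overnight at 37 °C. Compound added in quadruplicate at six to eight concentrations, then 48 h at 37 °C in CO₂ (about two population doublings). Cells fixed with 95% ethanol, stained with 0.1% crystal violet, dye eluted with acidified ethanol and read at 570 nm. IC50 from regression.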

[2] = test system: Human betaherpesvirus 5; assay: Antiviral activity against human cytomegalovirus (HCM virus) in plaque assay; type: functional, organism-based
Summary of the method: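 HCMV Towne strain (plaque-purified P_O) at ca. 100 PFU/cm² on HFF cell sheets. After adsorption, compound in growth medium was added to duplicate wells at four to eight concentrations. Incubated 7 days at 37 °C, then crystal violet staining and microscopic plaque counts. Percent plaque reduction versus no drug; IC50 from regression lines.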

[3] = test system: HFF; assay: Visual cytotoxicity of compound on HFF cells at time of HCMV plaque enumeration; type: functional, cell-based; conditions: Homo sapiens
Summary of the method: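 Stationary, uninfected HFF cells in the HCMV plaque assay were scored microscopically for cytotoxicity when plaques were enumerated, after 7 days at 37 °C.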

[4] = test system: Human alphaherpesvirus 1; assay: Antiviral activity against herpes simplex virus type 1 (HSV-1) in an ELISA assay; type: functional, organism-based
Summary of the method: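 BSC-1 cells (10 000/well, MEM(E) + 10% calf serum) incubated overnight at 37 °C, then given drug in quadruplicate with HSV-1 at 100 PFU/well. After 3 days at 37 °C, plates were blocked and probed with HRP-conjugated rabbit anti-HSV-1 antibody and developed with tetramethylbenzidine. Absorbance was read at 450 and 570 nm. Percent reduction was taken versus virus without drug.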

[5] = test system: KB; assay: Inhibitory activity of compound against KB cell growth; type: functional, cell-based; conditions: Homo sapiens; summary of the method: as §1
[6] = test system: Human betaherpesvirus 5; assay: Antiviral activity of compound against HCMvirus in yield reduction experiments; type: functional
Summary of the method: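 HCMV Towne strain (plaque-purified isolate P_O) grown on HFF cells in 96-well dishes, infected at moi 0.5-1 PFU/cell. After adsorption, compound added in 1:3 serial dilutions from 100 to 0.14 µM, in duplicate. 7 days at 37 °C, then one freeze-thaw. Progeny titred by plaque count on fresh HFF monolayers.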

[7] = test system: Human betaherpesvirus 5; assay: Antiviral activity of compound against HCM virus in yield reduction experiments; type: functional
Summary of the method: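 HFF cells infected with HCMV (Towne) at moi 0.5-1 PFU/cell, then given compound serially diluted 1:3 (100 to 0.14 µM) in duplicate. After 7 days at 37 °C, one freeze-thaw cycle. Progeny virus was titered by 1:3 serial dilution on fresh HFF monolayers with plaque counting. IC90 reported.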

Structure (SMILES)	IC50 [1] [µM]	IC50 [2] [µM]	IC50 [3] [µM]	IC50 [4] [µM]	IC50 [5] [µM]	IC90 [6] [µM]	IC90 [7] [µM]
Nc1nc2c(Cl)c(Cl)ccc2n1COC(CO)CO	> 100	> 100	> 100	> 100			
OCCOCn1c(Cl)nc2c(Cl)c(Cl)ccc21		> 100	> 100	> 100	> 100		
OC[C@H]1O[C@H](n2c(Br)nc3cc(Cl)c(Cl)cc32)[C@@H](O)[C@H]1O	> 100					0.2	
Nc1nc2c(Cl)cc(Cl)cc2n1COC(CO)CO		> 100	100				
OCCOCn1c(S)nc2c(Cl)c(Cl)ccc21		> 100	> 100	> 100	> 100		
OCC(CO)OCn1c(S)nc2c(Cl)c(Cl)ccc21	> 100	> 100	> 100	> 100			
OCCOCn1c(SCc2ccccc2)nc2cc(Cl)c(Cl)cc21		40	32	45	55		
CN(C)c1nc2cc(Cl)c(Cl)cc2n1COC(CO)CO	> 100	> 100	> 100	> 100			
OCCOCn1c(S)nc2cc(Cl)c(Cl)cc21		> 100	100	> 100	> 100		
OCCOCn1c(SCc2ccccc2)nc2c(Cl)c(Cl)ccc21		30	32	> 100	35		
CNc1nc2c(Cl)c(Cl)ccc2n1COC(CO)CO	> 100	> 100	> 100	> 100			
CN(C)c1nc2c(Cl)cc(Cl)cc2n1COCCO		> 100		> 100			
OCCOCn1c(Br)nc2c(Cl)cc(Cl)cc21		> 100	> 100	> 100	> 100		
OCC(CO)OCn1c(S)nc2cc(Cl)c(Cl)cc21	> 100	> 100	> 100	55			
OCC(CO)OCn1c(Br)nc2c(Cl)c(Cl)ccc21	> 100	> 100	> 100	> 100			
CNc1nc2c(Cl)cc(Cl)cc2n1COCCO		> 100	> 100	> 100	> 100		
OCCOCn1c(Cl)nc2c(Cl)cc(Cl)cc21		> 100		> 100			
CNc1nc2cc(Cl)c(Cl)cc2n1COC(CO)CO	> 100	> 100	> 100	> 100			
OCC(CO)OCn1c(SCc2ccccc2)nc2cc(Cl)c(Cl)cc21	> 100	> 100	> 100	> 100			
OCCOCn1c(Br)nc2cc(Cl)c(Cl)cc21		> 100	> 100	> 100	> 100		
CN(C)c1nc2cc(Cl)c(Cl)cc2n1COCCO		> 100	> 100	> 100	> 100		
OCCOCn1c(Br)nc2c(Cl)c(Cl)ccc21		> 100	> 100	> 100	> 100		
OC[C@H]1O[C@@H](n2c(Cl)nc3cc(Cl)c(Cl)cc32)[C@H](O)[C@@H]1O						1.4	
Nc1nc2c(ncn2COC(CO)CO)c(=O)[nH]1 [GANCICLOVIR]	> 100		> 100				1.6
